Experimental data published in ChEMBL document CHEMBL3875205, “Macrocyclic MEK1/2 inhibitor with efficacy in a mouse model of cardiomyopathy caused by lamin A/C gene mutation” (Bioorg Med Chem, 2017).
Active and inactive are the calls of the source. The rule behind the calls is not given here.

Key:
[1] = target: T1, Dual specificity mitogen-activated protein kinase kinase; MEK1/2 (Homo sapiens, UniProt P36507+Q02750); assay: Inhibition of MEK1/2 in HEK293 cells assessed as reduction in ERK1/2 phosphorylation at 0.001 to 1 uM after 24 hrs by immunoblot method; format: cell-based
How it was run: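 HEK-293 cells were grown in DMEM with 10% FBS, seeded at 5.0×10^5 per well and grown 24 h. After rinsing, they were exposed 24 h to serial dilutions from 1 to 0.001 µM final, or to Cremophor EL/saline vehicle. Cells were then washed with PBS, extracted and immunoblotted for phospho- and total ERK1/2.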

Mus musculus [2] = assay: In vivo inhibition of MEK1/2 in LmnaH222P/H222P mouse model of cardiomyopathy assessed as reduction in ERK1/2 phosphorylation in heart at 3 to 6 mg/kg/day, po administered 6 days per week via gavage starting from 14 weeks of age up to 20 weeks of age by immunoblot method; format: functional, organism-based
How it was run: (§1)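 Heart, liver and quadriceps from male mutant mice gavaged 3 or 6 mg/kg/day (weeks 14–20) were homogenized for protein. Proteins were run on SDS-PAGE, transferred to nitrocellulose and probed for phospho- and total ERK1/2 with HRP secondaries and chemiluminescence. Scanned blots were quantified as the pERK1/2 to total ERK1/2 ratio; n = 3, means ± SE.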

Mus musculus [3] = assay: In vivo inhibition of MEK1/2 in LmnaH222P/H222P mouse model of cardiomyopathy assessed as reduction in ERK1/2 phosphorylation in liver at 3 to 6 mg/kg/day, po administered 6 days per week via gavage starting from 14 weeks of age up to 20 weeks of age by immunoblot method; format: functional, organism-based; how it was run: as §1
Mus musculus [4] = assay: In vivo inhibition of MEK1/2 in LmnaH222P/H222P mouse model of cardiomyopathy assessed as reduction in ERK1/2 phosphorylation in quadriceps muscle at 6 mg/kg/day, po administered 6 days per week via gavage starting from 14 weeks of age up to 20 weeks of age by immunoblot method; format: functional, organism-based; how it was run: as §1
[5] = (§2) Cardioprotective activity in LmnaH222P/H222P mouse model of cardiomyopathy assessed as left ventricular end diastolic diameter at 3 mg/kg/day, po administered 6 days per week via gavage starting from 14 weeks of age up to 20 weeks of age by echocardiographic method (reference value: 3.96 +/- 0.08 millimeter); format: functional, organism-based; conditions: Heart
[6] = as §2, with “at 6” for “at 3”; format: functional, organism-based; conditions: Heart
[7] = as §2, with “systolic” for “diastolic”, “3.32” for “3.96”, “0.1” for “0.08”; format: functional, organism-based; conditions: Heart
[8] = as §2, with “systolic” for “diastolic”, “6” for “3”, “3.32” for “3.96”, “0.1” for “0.08”; format: functional, organism-based; conditions: Heart
[9] = Cardioprotective activity in LmnaH222P/H222P mouse model of cardiomyopathy assessed as left ventricular fractional shortening at 3 mg/kg/day, po administered 6 days per week via gavage starting from 14 weeks of age up to 20 weeks of age by echocardiographic method (reference value: 16.36 +/- 1.08%); format: functional, organism-based; conditions: Heart
[10] = Cardioprotective activity in LmnaH222P/H222P mouse model of cardiomyopathy assessed as left ventricular fractional shortening at 6 mg/kg/day, po administered 6 days per week via gavage starting from 14 weeks of age up to 20 weeks of age by echocardiographic method (reference value: 16.36 +/- 1.08%); format: functional, organism-based; conditions: Heart
[11] = Cardioprotective activity in LmnaH222P/H222P mouse model of cardiomyopathy assessed as heart rate at 3 mg/kg/day, po administered 6 days per week via gavage starting from 14 weeks of age up to 20 weeks of age by echocardiographic method (reference value: 502.73 +/- 0.46 bpm); format: functional, organism-based
[12] = Cardioprotective activity in LmnaH222P/H222P mouse model of cardiomyopathy assessed as heart rate at 6 mg/kg/day, po administered 6 days per week via gavage starting from 14 weeks of age up to 20 weeks of age by echocardiographic method (reference value: 502.73 +/- 0.46 bpm); format: functional, organism-based
[13] = Cardioprotective activity in LmnaH222P/H222P mouse model of cardiomyopathy assessed as reduction in Nppa mRNA expression in heart at 3 to 6 mg/kg/day, po administered 6 days per week via gavage starting from 14 weeks of age up to 20 weeks of age by qRT-PCR method relative to placebo treated control; format: functional, organism-based
How it was run: (§3)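 Hearts from male Lmna H222P/H222P mice gavaged 6 days/week, weeks 14–20, with vehicle or 3 or 6 mg/kg/day. Real-time RT-PCR with SYBR green and 200 nM of each primer; 95°C 2 min, then 50 cycles of 95°C 30 s and 62°C 30 s. ΔΔCT method normalized to Gapdh; fold change versus placebo (n = 5, 5, 6).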

[14] = Cardioprotective activity in LmnaH222P/H222P mouse model of cardiomyopathy assessed as reduction in Myl7 mRNA expression in heart at 6 mg/kg/day, po administered 6 days per week via gavage starting from 14 weeks of age up to 20 weeks of age by qRT-PCR method relative to placebo treated control; format: functional, organism-based; how it was run: as §3
[15] = Cardioprotective activity in LmnaH222P/H222P mouse model of cardiomyopathy assessed as reduction in myocardial fibrosis administered 6 days per week via oral gavage starting from 14 weeks of age up to 20 weeks of age by masson trichrome staining based assay; format: functional, tissue-based; conditions: Heart
How it was run: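 Left ventricles from male mutant mice dosed 3 or 6 mg/kg/day by gavage (weeks 14–20) were fixed in 4% formaldehyde for 48 h, paraffin-embedded, cut at 5 μm and stained with Masson trichrome. Graded 0–4 for vacuolation and fibrosis: 0–2 no fibrosis with none, mild or moderate vacuolation; 3 mild fibrosis; 4 severe fibrosis. n = 5, 5, 6.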

Mus musculus [16] = assay: (§4) In vivo inhibition of MEK1/2 in LmnaH222P/H222P mouse model of cardiomyopathy assessed as reduction in ERK1/2 activation-mediated muscular dystrophy by measuring inhibition of serum creatine phosphokinase activity at 6 mg/kg/day, po administered 6 days per week via gavage starting from 14 weeks of age up to 20 weeks of age; format: functional, organism-based
How it was run: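 Serum from male Lmna H222P/H222P mice gavaged with vehicle or 3 or 6 mg/kg/day from 14 to 20 weeks of age was assayed for creatine phosphokinase activity. Means ± SE, n = 10 per group.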

Mus musculus [17] = assay: as §4, with “increase in forelimb grip fatigue index” for “inhibition of serum creatine phosphokinase activity”; format: functional, organism-based
How it was run: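 Forelimb grip strength was tested by an investigator blind to treatment on two consecutive days and normalized to body mass. Fatigue index = (C+D)/(A+B), where A–D are sums of pulls 1–3, 4–6, 10–12 and 13–15; a value of 1 means no fatigue. Mice were gavaged from weeks 14–20; n = 7 placebo, 6 treated.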

[18] = target: T1, Dual specificity mitogen-activated protein kinase kinase; MEK1/2; assay: Inhibition of MEK1/2 in human HT-29 cells assessed as reduction in cell proliferation after 72 hrs by CellTiter-Glo assay; format: cell-based
How it was run: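 HT-29 cells were plated at 2,000/well in DMEM or RPMI with 10% FBS and left overnight at 37°C, 5% CO2. Medium was replaced with compound at 3-fold dilutions from 3.3 µM to 4.5 nM. After 72 h, viability was read by CellTiter-Glo luminescence and IC50 calculated.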

T1 sequence (P36507 whole entry, looked up): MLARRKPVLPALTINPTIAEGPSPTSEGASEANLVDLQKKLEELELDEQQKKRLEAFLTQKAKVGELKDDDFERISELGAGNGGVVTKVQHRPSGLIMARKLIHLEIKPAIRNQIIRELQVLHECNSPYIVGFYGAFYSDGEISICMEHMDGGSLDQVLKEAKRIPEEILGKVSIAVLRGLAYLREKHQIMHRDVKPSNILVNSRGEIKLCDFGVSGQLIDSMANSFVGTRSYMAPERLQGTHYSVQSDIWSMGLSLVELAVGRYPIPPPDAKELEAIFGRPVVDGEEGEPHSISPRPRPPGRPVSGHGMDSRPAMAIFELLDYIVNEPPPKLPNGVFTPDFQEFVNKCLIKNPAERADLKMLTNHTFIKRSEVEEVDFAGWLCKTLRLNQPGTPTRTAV
T1 sequence (Q02750 whole entry, looked up): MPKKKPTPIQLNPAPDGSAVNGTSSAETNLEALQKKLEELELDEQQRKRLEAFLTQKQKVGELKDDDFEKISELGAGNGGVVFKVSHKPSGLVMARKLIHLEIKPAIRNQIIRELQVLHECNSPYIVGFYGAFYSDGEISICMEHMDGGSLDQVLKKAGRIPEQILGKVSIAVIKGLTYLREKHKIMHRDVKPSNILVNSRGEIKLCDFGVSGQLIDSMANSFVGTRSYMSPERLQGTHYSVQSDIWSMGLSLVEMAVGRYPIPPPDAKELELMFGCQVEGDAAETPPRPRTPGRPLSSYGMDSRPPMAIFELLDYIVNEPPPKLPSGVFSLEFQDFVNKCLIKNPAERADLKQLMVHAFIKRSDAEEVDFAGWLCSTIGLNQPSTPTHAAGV

| Structure (SMILES) | inhibition [1] | inhibition (Mus musculus [2]) | inhibition (Mus musculus [3]) | inhibition (Mus musculus [4]) | Activity [5] [mm] | Activity [6] [mm] | Activity [7] [mm] | Activity [8] [mm] | Activity [9] [%] | Activity [10] [%] | Activity [11] [bpm] | Activity [12] [bpm] | Activity [13] | Activity [14] | Activity [15] | inhibition (Mus musculus [16]) | inhibition (Mus musculus [17]) | IC50 [18] [nM] |
| --- | --- | --- | --- | --- | --- | --- | --- | --- | --- | --- | --- | --- | --- | --- | --- | --- | --- | --- |
| O=S1(=O)Nc2c(cc(F)c(F)c2Nc2ccc(I)cc2F)OCC(O)C(O)CC12CC2 (single isomer, unassigned; form 1) | Active | Active | Active | Active | 4 | 3.77 | 3.24 | 3.02 | 19.4 | 20.6 | 504 | 502 | Active | Active | Dose-dependent effect | Active | Active |  |
| O=S1(=O)Nc2c(cc(F)c(F)c2Nc2ccc(I)cc2F)OCC(O)C(O)CC12CC2 (single isomer, unassigned; form 2) |  |  |  |  |  |  |  |  |  |  |  |  |  |  |  |  |  | 400 |
